Assay results gathered from unrelated publications.
Organism: Human immunodeficiency virus 1
Read-out: viral replication

c1cc(CN2CCCNCCNCCCNCC2)ccc1CN1CCCNCCNCCCNCC1 has an EC50 of 0.00093 µM (inhibitor, luciferase; TZM-bl).
O=c1[nH]cc(C(c2cccc(C(c3c[nH]c(=O)[nH]c3=O)c3c[nH]c(=O)[nH]c3=O)c2)c2c[nH]c(=O)[nH]c2=O)c(=O)[nH]1 gave an inhibition of 20% (inhibitor, ELISA; 1 µg/mL).
O=c1oc2c(O)c(O)cc3c(=O)oc4c(O)c(O)cc1c4c23 has an IC50 of 73 µg/mL (inhibitor; CEM-GFP; 8 days).
With CC(C)(C)NC(=O)[C@@H]1C[C@@H]2CCCC[C@@H]2CN1C[C@@H](O)[C@H](Cc1ccccc1)NC(=O)[C@H](CC(N)=O)NC(=O)c1ccc2ccccc2n1 the IC50 was 0.021 µM (inhibitor; T-lymphoid).
For c1cc(CN2CCCNCCNCCCNCC2)ccc1CN1CCCNCCNCCCNCC1, the IC90 was over 10 µM (inhibitor; MAGI, BAL).
C/C(=C\C(=O)OCCCCCCCCC(=O)O)C[C@@H]1OC[C@H](C[C@@H]2O[C@H]2[C@@H](C)[C@H](C)O)[C@@H](O)[C@H]1O gave an EC50 of over 100 µM (inhibitor; TZM-bl).
O=c1cc(-c2ccc(O)c(O)c2)oc2cc(O)cc(O)c12 gave an EC50 of 12.7 µM (inhibitor; human PBMC; 6 days).
With Cc1cn([C@H]2C[C@H](N=[N+]=[N-])[C@@H](CO)O2)c(=O)[nH]c1=O the IC50 was 0.043 µg/mL (inhibitor, luciferase; TZM-bl; 48 h).
COc1cc(F)ccc1-c1ncnc(Nc2cccc(C[S@](C)(=N)=O)c2)n1 has an EC50 of 3.4 µM (inhibitor; human PBMC; 6 days).
Cc1nc(C(CN)NC(=O)C(=O)Nc2ccc3c(c2)OCO3)sc1CO (stereo not drawn) gave an IC50 of over 79 µM (ELISA; MT2).
C[C@@H](O[C@H]1OCCN(Cc2n[nH]c(=O)[nH]2)[C@H]1c1ccc(F)cc1)c1cc(C(F)(F)F)cc(C(F)(F)F)c1 gave an IC50 of 6.4 µM (inhibitor, ELISA; human PBMC, BAL).
O=C(O)c1cc(F)cc(Cn2ccc3ccc(-c4ccc5ccn(Cc6cccc(OC(F)(F)F)c6)c5c4)cc32)c1 gave an IC50 of 2 µM (inhibitor; IIIB).
With O=C(O)c1cc(O)c(O)c(O)c1 the IC50 was 0.19 µg/mL (inhibitor; CEM-GFP; 8 days).
O=C1C[C@@H](c2ccc(O)cc2)Oc2cc(O)cc(O)c21 has an EC50 of over 30 µM (inhibitor; human PBMC; 6 days).
For COc1ccccc1CN[C@H]1C2CCN(CC2)[C@H]1C(c1ccccc1)c1ccccc1, the IC50 was 15.2 µM (ELISA; human PBMC, BAL; 7 days).
